The nature of data set [1]: Toxicity in ip dosed ICR mouse up to 3 weeks. Conditions: in vivo. The class given is organism-based. Summed up: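 Maximum tolerated dose was set from a single ip injection into three female ICR mice weighing 20–21 g, followed by 3 weeks of observation.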
The subject of data set [2] is L1210. Briefly: Antitumor activity against mouse L1210 cells allografted in BDF1 mouse assessed as increase of host life span at 100 mg/kg, ip qd for 5 days. Conditions: route intraperitoneal. The class given is functional. An outline of the steps:
(§1)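 BDF1 mice were given 1×10^5 L1210 cells ip. Compound was dissolved or suspended in 0.9% NaCl with 0.1% HCO-60 and given ip daily for 5 days, starting 24 h after inoculation. Groups had 6–10 mice. ILS = (T/C − 1) × 100, from mean survival time of treated versus control mice, observed over 60 days.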

Data set [3] has as its system L1210. As to the kind of experiment: Antitumor activity against mouse L1210 cells allografted in BDF1 mouse assessed as increase of host life span at 25 mg/kg, ip qd for 5 days. It is filed as functional. Conditions: route intraperitoneal. Summed up: as §1
In data set [4] the test system is L1210. Briefly: Antitumor activity against mouse L1210 cells allografted in BDF1 mouse assessed as increase of host life span at 6.25 mg/kg, ip qd for 5 days. The class given is functional. The following applies: route intraperitoneal. Summed up: as §1
Data set [5] concerns L1210. Briefly: Antitumor activity against mouse L1210 cells allografted in BDF1 mouse assessed as increase of host life span at 100 mg/kg, po qd for 5 days. It is filed as functional. Summed up: (§2)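 L1210 cells (1×10^5) were implanted ip in BDF1 mice. Oral dosing began 24 h later and ran once daily for 5 days, with compound in 0.9% saline containing 0.1% HCO-60 as solution or suspension. Six to ten mice per group. Percent ILS was (T/C − 1) × 100 on mean survival time, with a 30-day observation period.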

The subject of data set [6] is L1210. As to the kind of experiment: Antitumor activity against mouse L1210 cells allografted in BDF1 mouse assessed as increase of host life span at 200 mg/kg, po qd for 5 days. It is filed as functional. An outline of the steps:
as §2

Take `CCCCCCCCCCCOC(=O)CCC(=O)OC[C@H]1O[C@@H]2[C@H](Oc3nc(=N)ccn32)[C@@H]1OC(=O)CCC(=O)OCCCCCCCCCCC.Cl`: in data set [1], the MTD at 504 h is 750 mg/kg. For the same compound, the Activity with L1210 [2] amounted to 94.6%; in the data set on L1210 [3], 43.6%; in the data set with L1210 [4], 15.4%; in the data set with L1210 [5], 10.8%.
`CCCCSCCCCCCCCCCC(=O)OC[C@H]1O[C@@H]2[C@H](Oc3nc(=N)ccn32)[C@@H]1OC(=O)CCCCCCCCCCSCCCC.Cl` came in with an MTD at 504 h in data set [1] of 500 mg/kg. Besides, the Activity is 13.3% with L1210 [6]; greater than 624.3% in the data set with L1210 [2]; 164% in the data set on L1210 [3]; 26.7% with L1210 [4]; 4% in the data set with L1210 [5].
`CCCC(=O)OCCCCCCCCCCC(=O)OC[C@H]1O[C@@H]2[C@H](Oc3nc(=N)ccn32)[C@@H]1OC(=O)CCCCCCCCCCOC(=O)CCC.Cl` came in with an MTD at 504 h in data set [1] of 300 mg/kg. For the same compound, the Activity in the data set with L1210 [6] is reported as 33.3%; with L1210 [2], 86.7%; in the data set with L1210 [3] it was 66.7%; in the data set with L1210 [4], 5.1%; in the data set with L1210 [5] it was 13.3%.
In data set [1], `CC(C)(C)c1ccc(C(=O)OC[C@H]2O[C@@H]3[C@H](Oc4nc(=N)ccn43)[C@@H]2OC(=O)c2ccc(C(C)(C)C)cc2)cc1.Cl` came in with an MTD at 504 h of 300 mg/kg. The Activity with L1210 [6] is listed as 26.7%; with L1210 [2] it was 116.7%; with L1210 [3], 84%; in the data set on L1210 [4], 26.7%; with L1210 [5], 22.7%.
Consider `CCCCC(=O)O[C@H]1[C@H]2Oc3nc(=N)ccn3[C@@H]2O[C@@H]1COP(=O)(O)O`, for which, in data set [1], the MTD at 504 h came out at 750 mg/kg. Further, the Activity worked out at 45.6% in the data set with L1210 [6]; 64.6% in the data set on L1210 [2]; 37% in the data set on L1210 [3]; 15.8% with L1210 [4]; 22.7% with L1210 [5].
Consider `CCCCCCCCCCCCCCCC(=O)OC[C@H]1O[C@@H]2[C@H](Oc3nc(=N)ccn32)[C@@H]1OC(=O)CCCCCCCCCCCCCCC.Cl`, for which the MTD at 504 h in data set [1] was 750 mg/kg. Besides, the Activity in the data set with L1210 [6] was 22.5%; in the data set on L1210 [2], greater than 528.2%; in the data set on L1210 [3] it was 151.3%; in the data set on L1210 [4], 59%; with L1210 [5], 0%.
